Experimental data from different studies.
Lines come from different studies, so protocols differ.
Target: Myosin light chain kinase, smooth muscle (MYLK, Homo sapiens, UniProt Q15746)

SMILES	observed	action	method	concentration	measurement	result
O=C(Nc1cccnn1)N1CCC(=Cc2cccc(Oc3ccc(C(F)(F)F)cn3)c2)CC1	cell-free assay	–	competition with immobilised ligand	1 µM	remaining binding	100%
Cc1sc(C(=O)NC2COC2)cc1-n1cc(NC(=O)Nc2c(F)cccc2Cl)cn1	enzyme activity	inhibitor	–	10 µM	remaining activity	103%
CC(C)(C)c1nc(-c2cccc(NS(=O)(=O)c3c(F)cccc3F)c2F)c(-c2ccnc(N)n2)s1	enzyme activity	inhibitor	radiometric	1 µM	remaining activity	74%
CO[C@H]1CC[C@H](CNc2ccc(S(=O)(=O)NC(=O)c3ccc(N4CCN(CC5=C(c6ccc(Cl)cc6)CC(C)(C)CC5)CC4)cc3Oc3cnc4[nH]ccc4c3)cc2[N+](=O)[O-])CC1	cell-free assay	–	competition with immobilised ligand	1 µM	remaining binding	50%
Nc1nc(Nc2ccccc2)sc1C(=O)c1c(F)cccc1F	enzyme activity	inhibitor	–	10 µM	remaining activity	29%
O=C(Nc1cnn(-c2csc(C(=O)NC3COC3)c2)c1)Nc1c(F)cccc1Cl	enzyme activity	inhibitor	–	5 µM	remaining activity	95.9%
Cn1cnc(Br)c1C1=CN(c2ncnc3[nH]cnc23)CCS1	enzyme activity	inhibitor	radiometric	50 nM	inhibition	33.5%
C[C@H](NC(=O)c1cnc2n1[C@](C)(Cc1ccc(C#N)cc1)C(=O)N2c1cc(Cl)c(F)c(Cl)c1)C(=O)NC1(c2ccccn2)CC1	cell-free assay	–	competition with immobilised ligand	1 µM	remaining binding	100%
CC(C)(C)C(=O)c1sc(NC2CCCCC2)nc1N	enzyme activity	inhibitor	–	10 µM	remaining activity	74%
CC(C)(O)[C@H]1CC[C@H](Nc2ccc3ncc(-c4cccc(C(F)(F)F)c4)n3n2)CC1	enzyme activity	inhibitor	–	1 µM	remaining activity	99.8%
O=C(NC[C@@H]1[C@H]2CN(C(=O)OCc3cc(C(F)(F)F)cc(C(F)(F)F)c3)C[C@@H]12)c1ccc2[nH]nnc2c1	cell-free assay	–	competition with immobilised ligand	1 µM	remaining binding	88%
Oc1ccc(-c2nc(-c3ccncc3)c(-c3ccc(F)cc3)[nH]2)cc1	cell-free assay	–	–	0.5 µM	remaining signal	106%
O=C(N1CCS(=O)(=O)CC1)N1C[C@H](c2ccc(OC(F)(F)F)cc2)C[C@H](c2nc(C3CC3)no2)C1	cell-free assay	–	competition with immobilised ligand	1 µM	remaining binding	100%
COc1cc(Nc2cnc(C#N)c(O[C@H](C)CN(C)C)n2)ncc1-c1cnn(C)c1	enzyme activity	inhibitor	radiometric	1 µM	remaining activity	80%
C[S+]([O-])c1ccc(-c2nc(-c3ccncc3)c(-c3ccc(F)cc3)[nH]2)cc1 (centres unmarked)	cell-free assay	–	–	0.5 µM	remaining signal	101%
COc1cc(Cl)c(C(=O)N[C@@H](CN[C@H]2CC[C@@H](N)CC2)Cc2ccc(C#N)cc2)cc1-c1ccc(CN[C@H](C)c2ccc(C)cc2)o1	enzyme activity	inhibitor	–	1 µM	remaining activity	95%
Cn1cncc1C1=CN(c2ncnc3[nH]cnc23)CCS1	enzyme activity	inhibitor	radiometric	50 nM	inhibition	18.2%
Cn1c2c(Cl)c(Cl)ccc2c2cc(N)[nH]c(=O)c21	thermal stability	–	DSF	10 µM	ΔTm	0.1 °C
O=C(Nc1ccc(Oc2ccc(F)cc2)cc1)N1CCc2ncccc2[C@H]1c1ccc(F)cc1	cell-free assay	–	competition with immobilised ligand	1 µM	remaining binding	100%
Oc1cccc(-c2nc(N3CCOCC3)c3oc4ncccc4c3n2)c1	enzyme activity	inhibitor	–	10 µM	remaining activity	48%
COCCOc1nc(-c2ccc(Cl)nc2)nc2c1CN(C(=O)c1ncn3ccccc13)CC2	cell-free assay	–	competition with immobilised ligand	0.1 µM	remaining binding	70%
N#CCCc1ccc2c(c1)-c1[nH]c3ccc([N+](=O)[O-])cc3c1CC(=O)N2	cell-free assay	–	–	0.5 µM	remaining signal	95.2%
FC(F)c1nc2ccccc2n1-c1nc(N2CCOCC2)nc(N2CCOCC2)n1	enzyme activity	inhibitor	–	10 µM	remaining activity	91%
CN(c1ncccc1CNc1nc(Nc2ccc3c(c2)CC(=O)N3)ncc1C(F)(F)F)S(C)(=O)=O	enzyme activity	inhibitor	–	1 µM	inhibition	16.6%
CNC(=O)Nc1ccc2c(c1)[C@@]1(CC2)OC(=O)N(CC(=O)N(Cc2ccc(F)cc2)[C@@H](C)C(F)(F)F)C1=O	cell-free assay	–	competition with immobilised ligand	1 µM	remaining binding	88%
C[C@@H]1CCN(c2nccc(-c3cnn4ncccc34)n2)C1	binding	–	–	1 µM	remaining binding	92%
